The values below come from ChEMBL document CHEMBL2146397, “The Substrate-Activity-Screening methodology applied to receptor tyrosine kinases: a proof-of-concept study” (Eur J Med Chem, 2012).

A short description of data set [1]: Solubility of the compound at >1 mM. The data set is classed as physicochemical.
Data set [2] has as its target T1, Insulin-like growth factor 1 receptor (Homo sapiens, UniProt P08069). The data set can be described thus: Activity at pre-activated human GST-His6-tagged IGF-1R expressed in Sf9 cells assessed as initial phosphorylation rate at 10 uM measured every 2 mins for 60 mins by Michaelis-Menten constant based ADP Quest assay. In a few lines: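 Reaction buffer was the same plus 0.1 mg/mL BSA, with kinase, peptide substrate and detection reagents. Started with ATP; fluorescence read every 2 min for 60 min; 3 independent experiments.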

Data set [3] deals with T1, Insulin-like growth factor 1 receptor. The data set can be described thus: Inhibition of pre-activated human GST-His6-tagged IGF-1R expressed in Sf9 cells using Ac-EAEDEPEGDYFEWLE-NHMe as substrate after 25 mins by luminescence assay.
Data set [4] shares this target. The data set can be described thus: Activity at pre-activated human GST-His6-tagged IGF-1R expressed in Sf9 cells up to 1 mM measured every 2 mins for 60 mins by Michaelis-Menten constant based ADP Quest assay. Summed up: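 Reactions used the same buffer plus 0.1 mg/mL BSA, pre-activated GST-His6-IGF-1R, peptide substrate titrated up to 1 mM, and ADP Quest reagents. ATP started the reaction. Fluorescence was read every 2 min for 60 min. KM came from a Michaelis-Menten fit, n = 3 independent experiments.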

Active and inactive are the calls of the source. The calls are words filed in the database; no cut-off is given here. Numbered stars: 1 amine (or outer) side, 2 acyl side, 3 side chain; on linkers, the order of the positions; unused ones are H or OH. Square brackets hold non-standard residues; d marks the D form. Peptide text beside a SMILES is read from it. * marks the point of attachment. X7 = O=C([C@H](Cc1ccc(C(O)P(=O)(O)O)cc1)N[*:1])[*:2]; Trp(6-Cl) = N[C@@H](Cc1c[nH]c2cc(Cl)ccc12)C(=O)O; Phe(4-Cl) = N[C@@H](Cc1ccc(Cl)cc1)C(=O)O; X2 = O=C(O)[C@H]1CCCC[C@@H]1C(=O)*; 3Pal = N[C@@H](Cc1cccnc1)C(=O)O

T1 sequence (P08069 31-736 limits assumed): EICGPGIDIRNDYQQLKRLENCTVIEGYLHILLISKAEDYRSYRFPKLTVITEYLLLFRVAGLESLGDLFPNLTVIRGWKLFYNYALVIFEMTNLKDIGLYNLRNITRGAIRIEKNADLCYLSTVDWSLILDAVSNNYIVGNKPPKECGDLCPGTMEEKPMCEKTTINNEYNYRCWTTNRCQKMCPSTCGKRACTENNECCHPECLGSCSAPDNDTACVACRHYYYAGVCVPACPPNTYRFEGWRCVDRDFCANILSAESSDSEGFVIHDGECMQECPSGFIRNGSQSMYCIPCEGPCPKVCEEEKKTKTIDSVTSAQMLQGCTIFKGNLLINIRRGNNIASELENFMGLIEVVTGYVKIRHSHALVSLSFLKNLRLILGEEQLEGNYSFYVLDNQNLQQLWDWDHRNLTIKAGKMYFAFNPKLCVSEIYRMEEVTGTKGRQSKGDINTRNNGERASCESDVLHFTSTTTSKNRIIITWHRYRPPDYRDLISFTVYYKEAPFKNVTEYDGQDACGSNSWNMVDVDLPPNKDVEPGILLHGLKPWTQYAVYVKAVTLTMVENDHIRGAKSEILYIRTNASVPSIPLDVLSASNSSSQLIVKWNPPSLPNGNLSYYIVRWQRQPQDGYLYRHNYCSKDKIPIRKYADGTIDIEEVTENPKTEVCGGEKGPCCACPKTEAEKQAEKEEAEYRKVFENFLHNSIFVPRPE
T1 sequence (P08069 741-1367 limits assumed): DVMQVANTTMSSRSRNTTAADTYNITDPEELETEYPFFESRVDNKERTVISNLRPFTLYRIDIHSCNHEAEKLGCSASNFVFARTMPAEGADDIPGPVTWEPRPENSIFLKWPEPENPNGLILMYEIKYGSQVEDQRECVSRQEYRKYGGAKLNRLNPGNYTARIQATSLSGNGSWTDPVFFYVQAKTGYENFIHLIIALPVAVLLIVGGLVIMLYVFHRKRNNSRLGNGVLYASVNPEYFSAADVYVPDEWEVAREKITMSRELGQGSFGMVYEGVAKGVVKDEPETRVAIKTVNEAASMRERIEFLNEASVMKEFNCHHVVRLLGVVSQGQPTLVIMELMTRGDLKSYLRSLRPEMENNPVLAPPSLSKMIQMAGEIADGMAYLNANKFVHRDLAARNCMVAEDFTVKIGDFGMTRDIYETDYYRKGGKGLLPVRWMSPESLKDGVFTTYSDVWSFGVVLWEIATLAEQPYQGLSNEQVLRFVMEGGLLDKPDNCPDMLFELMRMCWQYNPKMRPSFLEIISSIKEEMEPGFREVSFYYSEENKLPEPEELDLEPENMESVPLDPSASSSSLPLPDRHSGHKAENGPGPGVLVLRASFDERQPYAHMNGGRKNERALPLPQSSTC

Regarding `CNC(=O)[C@H](Cc1c[nH]c2ccccc12)NC(=O)[C@H](CCC(=O)O)NC(=O)[C@H](Cc1ccccc1)NC(=O)[C@H](Cc1ccc(O)cc1)NC(=O)[C@H](Cc1cccnc1)NC(C)=O`, in data set [1], the solubility result was “Insoluble”. Further, in data set [2], the Activity turned out to be 0.4 nM/s.
For the compound `CNC(=O)[C@@H](Cc1c[nH]c2ccccc12)NC(=O)[C@H](CCC(=O)O)NC(=O)[C@H](Cc1ccccc1)NC(=O)[C@H](Cc1ccc(O)cc1)NC(=O)[C@H](CCC(=O)O)NC(C)=O`, the solubility result in data set [1] is recorded as “Insoluble”.
Consider `CNC(=O)[C@@H](Cc1c[nH]c2ccccc12)NC(=O)[C@H](CCC(=O)O)NC(=O)[C@H](Cc1ccccc1)NC(=O)[C@H](Cc1ccc(O)cc1)NC(=O)[C@H](Cc1cccnc1)NC(C)=O`, for which the solubility result in data set [1] is “Insoluble”.
In the case of `CNC(=O)[C@H](Cc1ccc(Cl)cc1)NC(=O)[C@H](CCC(=O)O)NC(=O)[C@H](Cc1ccccc1)NC(=O)[C@H](Cc1ccc(O)cc1)NC(=O)[C@H](Cc1cccnc1)NC(C)=O` (Ac-[3Pal]YFE[Phe(4-Cl)]-NHMe), the solubility entry in data set [1] is “Insoluble”.
Take `CNC(=O)[C@H](Cc1ccc(Cl)cc1)NC(=O)[C@H](CCC(=O)O)NC(=O)[C@H](Cc1ccccc1)NC(=O)[C@H](Cc1ccc(C(O)P(=O)(O)O)cc1)NC(=O)[C@H](Cc1cccnc1)NC(C)=O` (stereo partly drawn) (Ac-[3Pal][X7]FE[Phe(4-Cl)]-NHMe): the half-inhibitory concentration (IC50) (as a rule, the midpoint of a concentration-inhibition curve) in data set [3] amounted to 489 µM.
As for `CNC(=O)[C@H](Cc1c[nH]c2ccccc12)NC(=O)[C@H](CCC(=O)O)NC(=O)[C@H](Cc1ccccc1)NC(=O)[C@@H](N)Cc1ccc(O)cc1` (HELM PEPTIDE1{Y.F.E.W.[CN[*:1]]}$$$$V2.0), the outcome in data set [4] was inactive.
Turning to `CNC(=O)[C@H](Cc1ccc(Cl)cc1)NC(=O)[C@H](CCC(=O)O)NC(=O)[C@H](Cc1ccccc1)NC(=O)[C@H](Cc1ccc(O)cc1)NC(=O)[C@H](CCC(=O)O)NC(C)=O` (HELM PEPTIDE1{[ac].E.Y.F.E.[O=C([C@H](Cc1ccc(Cl)cc1)N[*:1])[*:2]].[CN[*:1]]}$$$$V2.0), the Activity in data set [2] worked out at 0.26 nM/s.
Take `CNC(=O)[C@H](Cc1ccccc1)NC(=O)[C@H](CCC(=O)O)NC(=O)[C@H](Cc1ccccc1)NC(=O)[C@H](Cc1ccc(O)cc1)NC(=O)[C@H](CC(N)=O)NC(C)=O` (HELM PEPTIDE1{[ac].N.Y.F.E.F.[CN[*:1]]}$$$$V2.0): in data set [2], the Activity stood at 0.46 nM/s.
Still for that read-out and setting: for `CNC(=O)[C@H](Cc1c[nH]c2ccccc12)NC(=O)[C@H](CCC(=O)O)NC(=O)[C@H](Cc1ccccc1)NC(=O)[C@H](Cc1ccc(O)cc1)NC(=O)[C@H](CC(N)=O)NC(C)=O` (HELM PEPTIDE1{[ac].N.Y.F.E.W.[CN[*:1]]}$$$$V2.0) the value was 2.8 nM/s.
As for `CNC(=O)[C@H](Cc1c[nH]c2ccccc12)NC(=O)[C@H](CCC(=O)O)NC(=O)[C@H](Cc1ccccc1)NC(=O)[C@H](Cc1ccc(O)cc1)NC(C)=O` (HELM PEPTIDE1{[ac].Y.F.E.W.[CN[*:1]]}$$$$V2.0), the Activity in data set [2] turned out to be 0.17 nM/s.
Turning to `CNC(=O)[C@H](Cc1ccc(Cl)cc1)NC(=O)[C@H](CCC(=O)O)NC(=O)[C@H](Cc1ccccc1)NC(=O)[C@H](Cc1ccc(O)cc1)NC(=O)[C@H]1CCCC[C@@H]1C(=O)O` (X2-YFE[Phe(4-Cl)]-NHMe), in data set [2], the Activity amounted to 4 nM/s.
For the compound `CNC(=O)[C@H](Cc1c[nH]c2cc(Cl)ccc12)NC(=O)[C@H](CCC(=O)O)NC(=O)[C@H](Cc1ccccc1)NC(=O)[C@H](Cc1ccc(O)cc1)NC(=O)[C@H]1CCCC[C@@H]1C(=O)O` (X2-YFE[Trp(6-Cl)]-NHMe), in data set [2], the Activity amounted to 7.5 nM/s.
